ChEMBL document CHEMBL3621047, “Quaternary Indolizidine and Indolizidone Iminosugars as Potential Immunostimulating and Glycosidase Inhibitory Agents: Synthesis, Conformational Analysis, Biological Activity, and Molecular Docking Study” (J Med Chem, 2015)
The source made the active and inactive calls. No cut-off for these calls is given here.

Tests used:
Splenocyte [1] = assay: Immunostimulating activity in Swiss albino mouse Splenocytes assessed as increase in ConA-induced IFN-gamma secretion at 5 uM by ELISA; format: functional, cell-based
Procedure, shortened: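 Splenocyte supernatants (2 × 10^6 cells/well) were collected after 24 h stimulation with Con A 10 μM alone or with compound at 5 μM. Unstimulated cells served as control. IFN-γ was quantified by sandwich ELISA; mean ± SEM, n = 5.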

Splenocyte [2] = assay: Immunostimulating activity in Swiss albino mouse Splenocytes assessed as ConA-induced cell proliferation > 5 uM after 72 hrs by MTT assay; format: functional, cell-based
[3] = Cytotoxicity against Swiss albino mouse Splenocytes assessed as cell proliferation at 0.5 to 5 uM after 72 hrs by MTT assay; format: cell-based; conditions: splenocyte
Procedure, shortened: (§1)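 Swiss albino mouse splenocytes (2 × 10^6 cells/well) were treated with Con A alone or with test samples at final 0.5, 1, 2.5 and 5 μM. Con A is given as final 10 μg/mL in methods and 10 μM in text. Cells were held 72 h at 37 °C, 5% CO2, in RPMI with 10% FCS, then read by MTT. Values are % of Con A-treated cells (100%), mean ± SEM, n = 5.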

Splenocyte [4] = assay: Immunostimulating activity in Swiss albino mouse Splenocytes assessed as decrease in ConA-induced IL-4 secretion at 5 uM by ELISA; format: functional
[5] = target: T1, Alpha-mannosidase (Canavalia ensiformis) (UniProt C0HJB3); assay: Inhibition of jack bean alpha-mannosidase at 1 mM using 10 mM p-nitrophenyl-alpha-D-mannopyranoside as substrate
T1 sequence (whole entry): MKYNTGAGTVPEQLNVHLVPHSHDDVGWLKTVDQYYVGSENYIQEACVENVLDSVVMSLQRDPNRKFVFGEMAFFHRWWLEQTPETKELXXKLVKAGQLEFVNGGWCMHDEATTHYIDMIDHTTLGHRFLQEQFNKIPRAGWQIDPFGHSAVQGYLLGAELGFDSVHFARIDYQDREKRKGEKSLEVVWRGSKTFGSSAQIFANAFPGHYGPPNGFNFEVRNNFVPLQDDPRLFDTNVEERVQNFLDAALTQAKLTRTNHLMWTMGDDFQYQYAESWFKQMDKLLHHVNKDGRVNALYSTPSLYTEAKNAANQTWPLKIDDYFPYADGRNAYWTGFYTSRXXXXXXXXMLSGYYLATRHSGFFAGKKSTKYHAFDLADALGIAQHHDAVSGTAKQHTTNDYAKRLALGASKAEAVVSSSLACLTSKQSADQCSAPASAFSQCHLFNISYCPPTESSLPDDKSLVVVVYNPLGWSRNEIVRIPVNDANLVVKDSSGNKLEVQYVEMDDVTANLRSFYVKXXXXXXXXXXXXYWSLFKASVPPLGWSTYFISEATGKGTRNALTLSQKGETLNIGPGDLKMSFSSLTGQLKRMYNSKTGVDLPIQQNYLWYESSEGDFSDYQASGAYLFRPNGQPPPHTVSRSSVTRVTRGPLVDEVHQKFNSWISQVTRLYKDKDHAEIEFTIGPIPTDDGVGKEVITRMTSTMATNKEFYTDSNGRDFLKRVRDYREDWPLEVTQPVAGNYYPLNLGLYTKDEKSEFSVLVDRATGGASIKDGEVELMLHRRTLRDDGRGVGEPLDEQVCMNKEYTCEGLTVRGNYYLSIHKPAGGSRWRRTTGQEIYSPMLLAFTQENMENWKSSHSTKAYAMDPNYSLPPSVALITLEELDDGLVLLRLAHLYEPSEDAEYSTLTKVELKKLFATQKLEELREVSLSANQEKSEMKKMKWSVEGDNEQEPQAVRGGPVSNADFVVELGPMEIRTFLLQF
Procedure, shortened: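 Jack bean α-mannosidase (0.1 U/cm3) was preincubated with inhibitor for 1 h at 37 °C. Substrate was 10 mM p-nitrophenyl α-D-mannopyranoside in 100 mM citrate pH 4.5, reacted 10 min at 37 °C. The reaction was stopped with 200 mM borate pH 9.8 and absorbance read at 420 nm. Ki came from Lineweaver–Burk plots; average of five assays. NI means under 50% inhibition at 1 mM.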

Splenocyte [6] = assay: Immunostimulating activity in Swiss albino mouse Splenocytes assessed as increase in ConA-induced cell proliferation upto 5 uM after 72 hrs by MTT assay; format: functional, cell-based
Procedure, shortened: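 Splenocytes (2 × 10^6/well) from Swiss albino mice were treated with Con A (methods give final 10 μg/mL; results give 10 μM), alone or with compound at final 0.5, 1, 2.5 and 5 μM. Incubation was 72 h at 37 °C, 5% CO2, in RPMI with 10% FCS. Readout by MTT, expressed as % of Con A-treated cells (100%); mean ± SEM, n = 5.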

[7] = Inhibition of bovine liver beta-glucosidase using 10 mM p-nitrophenyl-[…]-D-glucopyranoside as substrate; design: species or system Bos taurus
Oryza sativa = assay: Inhibition of rice alpha-glucosidase at 1 mM using 10 mM p-nitrophenyl-alpha-D-glucopyranoside as substrate
Procedure, shortened: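 Rice α-glucosidase (0.1 U cm−3) was preincubated with compound 1 h at 37 °C. Reaction used 10 mM p-nitrophenyl-α-D-glucopyranoside in 100 mM phosphate pH 6.8, 10 min at 37 °C, stopped with 0.1 M Na2CO3. p-Nitrophenol was read at 420 nm. NI means no 50% inhibition at 1 mM. Ki came from Lineweaver–Burk plots. Average of five assays.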

[8] = Inhibition of aspergillus niger alpha-galactosidase using 10 mM p-nitrophenyl-alpha-D-galactopyranoside as substrate
Procedure, shortened: (§2)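 Enzyme (0.1 U/cm3; A. niger α-galactosidase or bovine liver β-galactosidase) was preincubated with inhibitor for 1 h at 37 °C. Substrate was 10 mM p-nitrophenyl α- or β-D-galactopyranoside in 200 mM sodium acetate, reacted 10 min at 37 °C. The reaction was stopped with 200 mM borate pH 9.8 and released p-nitrophenol read at 420 nm. Ki came from Lineweaver–Burk plots; values are the average of five assays.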

Splenocyte [9] = assay: Immunostimulating activity in Swiss albino mouse Splenocytes assessed as increase in IL-6 secretion at 5 uM by ELISA in presence of 10 uM ConA relative to control; format: functional
Procedure, shortened: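 Supernatants came from splenocytes (2 × 10^6/well) treated with Con A 10 μM plus compound at 5 μM. IL-6 was measured by ELISA: samples 2 h at 37 °C, biotinylated antibody 1 h, then streptavidin–HRP and substrate developed in the dark. Read at 550 nm with 450 nm correction and quantified from an IL-6 standard curve; mean ± SEM, n = 5.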

Beta-galactosidase = target: T2, Beta-galactosidase (Bos taurus, UniProt Q58D55); assay: Inhibition of bovine liver beta-galactosidase using 10 mM p-nitrophenyl-beta-D-galactopyranoside as substrate; procedure, shortened: as §2
T2 sequence (Q58D55 whole entry): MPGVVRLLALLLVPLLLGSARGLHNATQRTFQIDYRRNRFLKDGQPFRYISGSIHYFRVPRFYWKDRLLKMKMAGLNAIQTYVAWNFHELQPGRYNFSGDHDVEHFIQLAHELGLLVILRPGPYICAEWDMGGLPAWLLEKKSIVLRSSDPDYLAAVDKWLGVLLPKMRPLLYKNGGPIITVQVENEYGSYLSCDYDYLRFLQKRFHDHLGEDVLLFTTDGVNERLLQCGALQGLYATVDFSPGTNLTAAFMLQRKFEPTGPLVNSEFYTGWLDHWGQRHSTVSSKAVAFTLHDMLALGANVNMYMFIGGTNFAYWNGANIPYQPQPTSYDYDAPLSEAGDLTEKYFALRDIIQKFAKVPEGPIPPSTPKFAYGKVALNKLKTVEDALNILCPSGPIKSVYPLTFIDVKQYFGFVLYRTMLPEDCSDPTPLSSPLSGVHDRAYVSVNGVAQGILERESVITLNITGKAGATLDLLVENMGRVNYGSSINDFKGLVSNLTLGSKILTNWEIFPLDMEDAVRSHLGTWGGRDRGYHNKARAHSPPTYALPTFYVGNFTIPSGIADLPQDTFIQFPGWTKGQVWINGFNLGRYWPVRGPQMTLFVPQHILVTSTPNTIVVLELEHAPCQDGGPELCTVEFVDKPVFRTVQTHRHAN

Alpha-mannosidase = target: T3, Alpha-mannosidase (Canavalia ensiformis, UniProt C0HJB3); assay: Inhibition of jack bean alpha-mannosidase using 10 mM p-nitrophenyl-alpha-D-mannopyranoside as substrate
T3 sequence (C0HJB3 whole entry): T1 sequence (whole entry)
Procedure, shortened: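 Jack bean α-mannosidase (0.1 U cm−3) was preincubated with compound 1 h at 37 °C. Reaction used 10 mM p-nitrophenyl-α-D-mannopyranoside in 100 mM citrate pH 4.5, 10 min at 37 °C, stopped with 200 mM borate pH 9.8. Read at 420 nm. IC50 and Ki were determined, Ki from Lineweaver–Burk double-reciprocal plots. Mean of five assays.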

Splenocyte [10] = assay: Immunostimulating activity in Swiss albino mouse Splenocytes assessed as decrease in ConA-induced IL-4 secretion at 2.5 uM by ELISA; format: functional
Procedure, shortened: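 Supernatants came from Con A-stimulated splenocytes (2 × 10^6 cells/well) with compound at 2.5 or 5 μM. They were spun 2000g for 5 min and stored at −70 °C. IL-4 was measured by ELISA: sample 2 h at 37 °C, then peroxidase conjugate 1 h, substrate developed in the dark. Absorbance was read at 550 nm with 450 nm correction and quantified from an IL-4 standard curve. n = 5.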

Splenocyte [11] = assay: Immunostimulating activity in Swiss albino mouse Splenocytes assessed as increase in ConA-induced IFN-gamma secretion at 2.5 uM by ELISA; format: functional, cell-based
Procedure, shortened: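 IFN-γ was measured by ELISA in supernatants of splenocytes (2 × 10^6 cells/well). Cells were unstimulated, stimulated with Con A (10 μM), or given Con A plus compound (2.5 or 5 μM) for 24 h. Mean ± SEM, n = 5.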

Splenocyte [12] = assay: Immunostimulating activity in Swiss albino mouse Splenocytes assessed as increase in IL-6 secretion at 2.5 uM by ELISA in presence of 10 uM ConA relative to control; format: functional
Procedure, shortened: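 Splenocytes (2 × 10^6 cells/well) were stimulated with 10 μM Con A plus compound (2.5 or 5 μM). Supernatant IL-6 was measured by sandwich ELISA: sample 2 h at 37 °C, biotinylated antibody 1 h, streptavidin–HRP, then substrate in the dark. Absorbance was read at 550 nm with 450 nm correction against an IL-6 standard curve. Mean ± SEM, n = 5.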

Splenocyte [13] = assay: Immunostimulating activity in Swiss albino mouse Splenocytes assessed as increase in ConA-induced cell proliferation upto 2.5 uM after 72 hrs by MTT assay; format: functional, cell-based; procedure, shortened: as §1

SMILES	Activity (Splenocyte [1])	Activity (Splenocyte [2])	Activity [3]	inhibition at 5 µM (Splenocyte [4]) [%]	inhibition [5] [%]	Activity (Splenocyte [6])	IC50 [7] [µM]	Ki [7] [µM]	inhibition (Oryza sativa) [%]	IC50 [8] [µM]	Ki [8] [µM]	fold change (FC) (Splenocyte [9])	IC50 (Beta-galactosidase) [µM]	Ki (Beta-galactosidase) [µM]	IC50 (Alpha-mannosidase) [µM]	Ki (Alpha-mannosidase) [µM]	inhibition at 2.5 µM (Splenocyte [10]) [%]	Activity (Splenocyte [11])	fold change (FC) (Splenocyte [12])	Activity (Splenocyte [13])
OC[C@]12CCCN1C[C@H](O)[C@@H](O)[C@@H]2O	Active	inactive	Non-toxic	31	< 50	Active	116	95	< 50	0.13	0.09	4.1	3.6	1.5						
O=C1CC[C@@]2(CO)[C@@H](O)[C@H](O)[C@@H](O)CN12		inactive	Non-toxic				39	19	< 50	130	14		5.6	2.4	0.075	0.043	47	Active	9	Active
O=C1CC[C@@]2(CO)[C@@H](O)[C@H](O)[C@H](O)CN12		inactive	Non-toxic				46	24	< 50	630	68		7.2	3.1	1.3	0.9	34	Active	8.2	Active
OC[C@@]12CCCN1C[C@@H](O)[C@@H](O)[C@@H]2O	Active	inactive	Non-toxic	31	< 50	Active	156	86	< 50	0.63	0.44	3.7	1.2	0.5						
OC[C@@]12CCCN1C[C@H](O)[C@@H](O)[C@@H]2O	Active	inactive	Non-toxic	34	< 50	Active	202	102	< 50	0.24	0.54	4.4	2.3	1						
